Data: ChEMBL document CHEMBL4765386, “Discovery of tertiary amide derivatives incorporating benzothiazole moiety as anti-gastric cancer agents in vitro via inhibiting tubulin polymerization and activating the Hippo signaling pathway” (Eur J Med Chem, 2020)
Calls of active or inactive are those of the source. No cut-off for these calls is given here.

Legend:
MGC-803 [1] = experiment: Activation of Hippo signaling pathway in human […] cells assessed as increase in MST1/2 phosphorylation at 20 to 60 nM incubated for 48 hrs by Western blot analysis; format: cell-based; conditions: filed as activator, dose 20-60 nM
Outline: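 Western blot on gastric cancer cells exposed to compound or DMSO at 20, 40 and 60 nM for 48 h. Cells were lysed, then the denatured lysates were separated by SDS-PAGE and transferred to PVDF. Membranes were blocked and probed with primary and then secondary antibodies. Hippo pathway proteins were detected.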

MGC-803 [2] = experiment: Induction of apoptosis in human MGC-803 cells assessed as upregulation of DR5 at 20 to 60 nM incubated for 48 hrs by Western blot analysis; format: functional, cell-based; conditions: dose 20-60 nM
Outline: (§1)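 Western blot on MGC-803 and SGC-7901 cells given 20, 40 and 60 nM compound or DMSO for 48 h. Denatured lysates were run on SDS-PAGE and transferred to PVDF, then probed with primary and secondary antibodies to detect apoptosis-related proteins.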

MGC-803 [3] = experiment: Induction of apoptosis in human MGC-803 cells assessed as upregulation of Bak at 20 to 60 nM incubated for 48 hrs by Western blot analysis; format: functional, cell-based; conditions: dose 20-60 nM; outline: as §1
SGC-7901 = experiment: Induction of apoptosis in human SGC-7901 cells assessed as upregulation of Noxa at 20 to 60 nM incubated for 48 hrs by Western blot analysis; format: functional, cell-based; conditions: dose 20-60 nM
Outline: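 Cells grown in RPMI-1640 with 10% FBS, penicillin/streptomycin at 37 °C, 5% CO2. Exposure to 20, 40 or 60 nM for 48 h alongside DMSO control. Lysates denatured, resolved by SDS-PAGE, transferred to PVDF, blocked, then probed with primary and secondary antibodies.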

MGC-803 [4] = experiment: Induction of apoptosis in human MGC-803 cells assessed as late apoptotic cells at 60 nM incubated for 48 hrs by annexin V-FITC and PI staining based flow cytometry analysis (reference value: 4.1 %); format: functional

With `COc1ccc(CN(C(=O)CSc2nc3ccccc3s2)c2cc(OC)c(OC)c(OC)c2)cc1O` as the compound, how does the Activity (MGC-803 [1]) read?
Its Activity is “Active”.

And the Activity (MGC-803 [2])?
Its Activity is “Active”.

And the Activity (MGC-803 [3])?
Its Activity is “Active”.

And the Activity (SGC-7901)?
Its Activity is “Active”.

What about the Activity (MGC-803 [4]) of the same compound?
Its Activity is 30.4%.
